The values below come from ChEMBL document CHEMBL1130313, “1-[(omega-aminoalkyl)amino]-4-[N-(omega-aminoalkyl)carbamoyl]-9-oxo-9, 10-dihydroacridines as intercalating cytotoxic agents: synthesis, DNA binding, and biological evaluation” (J Med Chem, 1997).

pIC50: −log10 of the molar value.

The test system of one series is HT-29. The series can be described thus: Cytotoxic potency required to inhibit HT-29 cell growth by 50% after cell drug contact for 144 hrs. Format: functional, cell-based. To be noted: Homo sapiens, HT-29, 144 h.
Another series has as its system A2780. The series can be described thus: Cytotoxic potency required to inhibit A2780 cell growth by 50% after cell drug contact for 96 hrs. To be noted: Homo sapiens, A2780, 96 h. Format: functional, cell-based. In outline: (§1)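 Human ovarian carcinoma (A2780, CH1, SKOV-3) or melanoma G-361 cells were plated at 100-5000 cells and allowed to adhere overnight. Aqueous drug at pH 7.0, diluted from DMSO stock, was applied at various concentrations for 96 h continuous exposure at 37 °C. Growth was measured by sulforhodamine B protein staining. IC50 is 50% growth inhibition versus untreated controls.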

A further series deals with CH1. The series can be described thus: Cytotoxic potency required to inhibit CH1 cell growth by 50%. The series is classed as functional, cell-based. To be noted: Homo sapiens. The method, boiled down:
as §1

The subject of series [1] is Calf thymus DNA. The series can be described thus: Inhibitory concentration against ethidium:calf thymus DNA (1.26:1) binding at pH 5. The series is classed as nucleic-acid assay. To be noted: Bos taurus. In outline: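 Ethidium displacement at pH 5: 1.26 μM ethidium bromide with 1 μM CT-DNA in 9.3 mM NaCl, 2 mM NaOAc, 0.1 mM EDTA. Drug (stock ~5 mM in DMSO) is added serially at 20 °C. Fluorescence is read with excitation 546 nm and emission 595 nm. C50 is the concentration reducing bound-ethidium fluorescence by 50%; mean of three.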

For series [2], the system named is Nucleic Acid. The series can be described thus: Concentration required to give 50% fluorescence quenching of bound ethidium for [ethidium]: [poly(dA-dT)]2 DNA in ratio of 0.1:1 at pH 5. Format: nucleic-acid assay. The method, boiled down:
(§2)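 Q (quenching) assay at pH 5: DNA at 20 μM DNAp (CT-DNA, [poly(dA-dT)]2 or [poly(dG-dC)]2) with 2 μM ethidium bromide. Buffer is 9.3 mM NaCl, 2 mM NaOAc, 0.1 mM EDTA, 0.01 M ionic strength. Drug (stock ~5 mM in DMSO) is added serially at 20 °C. Fluorescence is read with excitation 546 nm and emission 595 nm. Q is the concentration halving bound-ethidium fluorescence; mean of three.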

The next series relates to G-361. The series can be described thus: Cytotoxic potency required to inhibit G-361 cell growth by 50%. To be noted: Homo sapiens. The series is classed as functional, cell-based. The method, boiled down:
as §1

Series [3] relates to Calf thymus DNA. The series can be described thus: Inhibitory concentration against ethidium:Calf thymus DNA(0.1:1) binding at pH 5. The series is classed as nucleic-acid assay. To be noted: Bos taurus. In outline: as §2
For series [4], the system named is Calf thymus DNA. The series can be described thus: Inhibitory concentration against ethidium:Calf thymus DNA (1.26:1) binding at pH 7. The series is classed as nucleic-acid assay. To be noted: Bos taurus. The method, boiled down:
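Ethidium displacement at pH 7: 1.26 μM ethidium bromide with 1 μM CT-DNA in 10 mM TES, 0.1 mM EDTA. Drug (stock ~5 mM in DMSO) is titrated in at 20 °C. Read-out is excitation 546 nm, emission 595 nm. C50 is the drug concentration cutting bound-ethidium fluorescence by 50%; mean of three determinations.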

A further series deals with L1210. The series can be described thus: Cytotoxic potency required to inhibit L1210 cell growth by 50% after cell drug contact for 48 hrs. Format: functional, cell-based. To be noted: Mus musculus, L1210, 48 h. The method, boiled down: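 Mouse L1210 leukemia cells at 5 × 10^4 cells/mL were exposed for 48 h at 37 °C to aqueous drug solutions (≤0.5% v/v DMSO). Surviving cells were counted by Coulter counter against drug-free controls to give IC50. Assays were done in duplicate.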

Series [5] has as its system Nucleic Acid. The series can be described thus: Concentration required to give 50% fluorescence quenching of bound ethidium for [ethidium]: [(poly dG-dC)]2 DNA in ratio of 0.1:1 at pH 5. Format: nucleic-acid assay. In outline: as §2
Another series concerns SK-OV-3. The series can be described thus: Cytotoxic potency required to inhibit SKOV-3 cell growth 50%. Format: functional, cell-based. To be noted: Homo sapiens. The method, boiled down:
as §1

The nature of series [6]: Partition coefficient (logP). Format: physicochemical. To be noted: octanol/water.

For `O=C1c2c(O)ccc(O)c2C(=O)c2c(NCCNCCO)ccc(NCCNCCO)c21` [MITOXANTRONE], the pIC50 in the series with HT-29 is 8.00; in the series on A2780, 9.26; with CH1 it was 8.58; with G-361 it was 9.19; in the series with L1210 it was 9.40. In addition, the C50 in the series with Calf thymus DNA [1] was determined as 0.021 µM; in the series with Calf thymus DNA [4], 0.037 µM. Also, the Q stood at 0.32 µM in the series on Nucleic Acid [2], 0.34 µM in the series on Calf thymus DNA [3] and 0.37 µM in the series on Nucleic Acid [5].

Consider `c1ccc2nc3ccccc3cc2c1` [ACRIDINE], for which the pIC50 in the series with A2780 was < 4.00. Further, the values for the C50 with Calf thymus DNA [1] and with Calf thymus DNA [4] were 142 µM and 320 µM, respectively. Further, the Q with Nucleic Acid [2] stood at 26 µM; with Calf thymus DNA [3], 24 µM; in the series on Nucleic Acid [5] it was 22 µM.

Regarding `Nc1ccc2c(O)c3ccc(N)cc3nc2c1`, the pIC50 with A2780 was 4.43; with CH1, < 4.00; in the series on SK-OV-3, < 4.00; with L1210, 4.46. The C50 stood at 660 µM in the series on Calf thymus DNA [1] and 630 µM with Calf thymus DNA [4]. Moreover, the Q was > 400 µM in the series on Nucleic Acid [2], 340 µM in the series with Calf thymus DNA [3] and 280 µM with Nucleic Acid [5].

For `COc1cc(NS(C)(=O)=O)ccc1Nc1c2ccccc2nc2ccccc12`, in the series on Calf thymus DNA [1], the C50 was found to be 8.9 µM. Also, the Q was 25 µM in the series with Nucleic Acid [2], 3.8 µM in the series with Calf thymus DNA [3] and 4.5 µM with Nucleic Acid [5].

For the molecule `Nc1ccc2cc3ccc(N)cc3nc2c1`, the Q with Nucleic Acid [2] was found to be 24 µM; in the series on Calf thymus DNA [3], 20 µM; with Nucleic Acid [5] it was 14 µM.

As to `N=C(N)c1ccc(/N=N/Nc2ccc(C(=N)N)cc2)cc1`, the values for the C50 in the series with Calf thymus DNA [1] and in the series with Calf thymus DNA [4] were 4.4 µM and 1.5 µM, respectively. Further, the Q in the series on Nucleic Acid [2] was determined as 5 µM; in the series on Calf thymus DNA [3] it was 9 µM; with Nucleic Acid [5], 19 µM.

For `O=C(NCCN1CCOCC1)c1ccc(NCCN2CCOCC2)c2c(O)c3ccccc3nc12`, the pIC50 with HT-29 was 5.35; in the series with A2780, 5.82; in the series with CH1, 5.90; in the series with G-361, 5.14; with SK-OV-3, 5.13; in the series with L1210, 6.36. Besides, the C50 is 16 µM in the series with Calf thymus DNA [1] and 3.7 µM in the series on Calf thymus DNA [4]. In addition, the Q was found to be 3.7 µM in the series with Nucleic Acid [2], 4.8 µM in the series with Calf thymus DNA [3] and 6 µM with Nucleic Acid [5]. In addition, in series [6], the logP amounted to 4.42.

For `O=c1c2ccccc2[nH]c2ccccc12` [ACRIDONE], the pIC50 is < 4.00 in the series with A2780; 4.11 with CH1; < 4.00 with G-361; < 4.00 in the series on SK-OV-3; < 4.00 in the series on L1210. For the same molecule, the figures for the Q with Nucleic Acid [2], in the series on Calf thymus DNA [3] and with Nucleic Acid [5] were > 500 µM, > 400 µM and 340 µM, respectively.

Turning to `CN(C)CCCNC(=O)c1ccc(NCCCN(C)C)c2c(O)c3ccccc3nc12`, the pIC50 with HT-29 was 6.24; in the series on A2780, 6.96; with CH1, 6.47; in the series on G-361, 5.44; with SK-OV-3, 6.40; in the series on L1210, 6.28. Moreover, the C50 in the series on Calf thymus DNA [1] came to 3.2 µM; in the series with Calf thymus DNA [4] it was 0.38 µM. In addition, the Q with Nucleic Acid [2] amounted to 3.2 µM; with Calf thymus DNA [3], 4.8 µM; in the series with Nucleic Acid [5] it was 6.6 µM. Also, the logP in [6] worked out at 5.76.

Regarding `CN(C)CCNC(=O)c1ccc(N(C)CCN(C)C)c2c(O)c3ccccc3nc12`, the pIC50 is 5.52 in the series with HT-29; 6.39 in the series on A2780; 5.47 with CH1; 5.82 in the series with G-361; 6.00 in the series with SK-OV-3; 5.78 in the series on L1210. Besides, the values for the C50 in the series with Calf thymus DNA [1] and in the series on Calf thymus DNA [4] were 4.8 µM and 0.94 µM, respectively. Moreover, the Q in the series with Nucleic Acid [2] came to 13 µM; with Calf thymus DNA [3], 14 µM; in the series on Nucleic Acid [5], 15 µM. The logP in series [6] amounted to 4.21.
